From ChEMBL document CHEMBL1144006, “Phenylalanine-containing hydroxamic acids as selective inhibitors of class IIb histone deacetylases (HDACs)” (Bioorg Med Chem, 2008)
Non-standard residues stand in square brackets, D forms with d. Residues, ends and D or L forms follow the SMILES beside them. *: point of attachment. Asu = N[C@@H](CCCCCC(=O)O)C(=O)O; Aib = CC(C)(N)C(=O)O; NHOH = ON*

How the values were obtained:
Rattus norvegicus = organism: Rattus norvegicus; assay: Selectivity for rat liver HDAC6 over rat liver HDAC1
Histone deacetylase 1 [1] = biological target: T1, Histone deacetylase 1 (Rattus norvegicus, UniProt Q4QQW4); assay: Inhibition of HDAC1 in rat liver extract
T1 sequence (Q4QQW4 whole entry): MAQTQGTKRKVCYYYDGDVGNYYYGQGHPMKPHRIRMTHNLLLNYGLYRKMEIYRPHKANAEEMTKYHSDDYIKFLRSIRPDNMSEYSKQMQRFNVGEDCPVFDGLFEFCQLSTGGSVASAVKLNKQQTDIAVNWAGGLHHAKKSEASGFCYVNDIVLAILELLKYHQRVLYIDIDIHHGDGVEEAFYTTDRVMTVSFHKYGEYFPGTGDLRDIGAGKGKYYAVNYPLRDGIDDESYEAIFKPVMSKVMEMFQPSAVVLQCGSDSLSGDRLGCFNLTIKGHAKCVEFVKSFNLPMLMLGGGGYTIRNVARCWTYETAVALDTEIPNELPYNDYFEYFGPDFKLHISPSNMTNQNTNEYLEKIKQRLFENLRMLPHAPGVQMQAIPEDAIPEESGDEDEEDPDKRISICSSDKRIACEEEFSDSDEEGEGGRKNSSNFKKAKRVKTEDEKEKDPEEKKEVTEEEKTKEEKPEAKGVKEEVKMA

Homo sapiens = organism: Homo sapiens; assay: Selectivity for human FLAG-tagged HDAC6 over human FLAG-tagged HDAC1
Summary of the method: (§1)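 FLAG-HDAC1 or FLAG-HDAC6 was immunoprecipitated with M2 agarose from lysates of overexpressing 293T cells, washed in enzyme buffer and diluted 1:10. Bead suspension, inhibitor and unselective fluorogenic substrate ZMAL were incubated at 37 C for 180 min. The reaction was stopped with TSA/borate pH 9.5/NDA and read at ex 330/em 390 nm. IC50 came from a dilution series against 0% and 100% (TSA) inhibition standards. Selectivity is the ratio of HDAC1 to HDAC6 IC50.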

[2] = biological target: T2, Protein deacetylase HDAC6 (Homo sapiens, UniProt Q9UBN7); assay: Inhibition of FLAG-tagged HDAC6 expressed in human 293T cells; format: cell-based
T2 sequence (Q9UBN7 whole entry): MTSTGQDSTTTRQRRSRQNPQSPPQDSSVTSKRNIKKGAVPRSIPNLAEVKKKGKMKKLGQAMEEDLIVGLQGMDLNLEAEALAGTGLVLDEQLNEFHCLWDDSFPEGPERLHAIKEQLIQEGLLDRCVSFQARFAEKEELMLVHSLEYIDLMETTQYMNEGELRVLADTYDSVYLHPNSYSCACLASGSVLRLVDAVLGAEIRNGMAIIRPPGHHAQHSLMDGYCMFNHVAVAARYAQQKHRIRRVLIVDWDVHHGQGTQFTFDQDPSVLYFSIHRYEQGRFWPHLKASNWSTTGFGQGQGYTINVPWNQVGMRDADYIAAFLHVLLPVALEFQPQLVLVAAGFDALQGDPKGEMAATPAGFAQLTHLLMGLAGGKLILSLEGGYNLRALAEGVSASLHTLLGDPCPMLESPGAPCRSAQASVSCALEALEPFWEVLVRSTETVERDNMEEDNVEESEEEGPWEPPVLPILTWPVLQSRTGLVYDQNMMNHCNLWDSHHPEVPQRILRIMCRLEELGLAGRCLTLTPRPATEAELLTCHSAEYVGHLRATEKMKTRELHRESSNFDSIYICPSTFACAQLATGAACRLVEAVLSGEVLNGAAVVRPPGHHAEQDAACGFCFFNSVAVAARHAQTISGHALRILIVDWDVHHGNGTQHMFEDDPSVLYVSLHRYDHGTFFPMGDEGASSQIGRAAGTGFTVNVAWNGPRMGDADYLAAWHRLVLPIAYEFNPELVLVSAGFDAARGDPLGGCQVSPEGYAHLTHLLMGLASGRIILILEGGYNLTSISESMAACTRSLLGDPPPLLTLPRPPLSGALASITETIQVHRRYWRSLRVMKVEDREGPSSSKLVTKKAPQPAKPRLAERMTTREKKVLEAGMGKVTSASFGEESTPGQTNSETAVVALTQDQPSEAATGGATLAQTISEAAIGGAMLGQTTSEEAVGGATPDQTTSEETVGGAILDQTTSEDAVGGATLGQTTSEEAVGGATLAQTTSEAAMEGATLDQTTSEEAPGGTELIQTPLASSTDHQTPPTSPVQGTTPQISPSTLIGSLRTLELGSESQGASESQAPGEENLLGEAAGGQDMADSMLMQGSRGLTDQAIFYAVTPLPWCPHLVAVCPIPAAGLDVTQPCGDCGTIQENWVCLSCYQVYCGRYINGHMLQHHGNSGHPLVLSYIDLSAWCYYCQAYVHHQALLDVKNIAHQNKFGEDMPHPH

MCF7 = assay: Cytotoxicity against human MCF7 cells after 48 hrs by One aqueous proliferation assay; format: functional, cell-based; conditions: MCF7, 48 h
Summary of the method: (§2)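 Cells seeded at 5000 per well, with compound or DMSO vehicle added 24 h after seeding. Incubated 48 h at 37 C, three replicates per concentration. Growth was read by MTS absorbance at 490 nm. GI50 is the concentration reducing cell number by 50% versus control.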

MCF-10A = assay: Cytotoxicity against human MCF10A cells after 48 hrs by One aqueous proliferation assay; format: functional, cell-based; summary of the method: as §2
SQ20B = assay: Cytotoxicity against human SQ20B cells after 48 hrs by One aqueous proliferation assay; format: functional, cell-based; summary of the method: as §2
[3] = Inhibition of HDAC6 in rat liver extract
HeLa = assay: Cytotoxicity against human HeLa cells after 48 hrs by One aqueous proliferation assay; format: functional, cell-based; summary of the method: as §2
PC-3 = assay: Cytotoxicity against human PC3 cells after 48 hrs by One aqueous proliferation assay; format: functional, cell-based; conditions: PC-3, 48 h; summary of the method: as §2
Jurkat = assay: Cytotoxicity against human Jurkat cells after 48 hrs by One aqueous proliferation assay; format: functional, cell-based; summary of the method: as §2
Histone deacetylase 1 [4] = biological target: Histone deacetylase 1 (Homo sapiens, UniProt Q13547); assay: Inhibition of FLAG-tagged HDAC1 expressed in human 293T cells; format: cell-based; summary of the method: as §1
Histone deacetylase 1 (Homo sapiens, UniProt Q13547), sequence (Q13547 whole entry): as the sequence (Q4QQW4 whole entry) above, with K8R, E399D, D424E, M481L counted along it

Histone deacetylase 1 [5] = biological target: T1, Histone deacetylase 1; assay: Inhibition of HDAC1 in rat liver extract by trypsin assay
Summary of the method: (§3)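 Same rat liver extract and the subtype-selective substrates (Z-(propionyl)Lys-AMC for HDAC1, Boc(Ac)Lys-(F3-AMC) for HDAC6), incubated with inhibitor at 37 C. After incubation the reaction was developed with trypsin instead of NDA. IC50 was taken from a dilution series against 0% and 100% (TSA) inhibition standards.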

[6] = Inhibition of HDAC6 in rat liver extract by trypsin assay; summary of the method: as §3

| Structure (SMILES) | Ratio IC50 (Rattus norvegicus) | IC50 (Histone deacetylase 1 [1]) [nM] | Ratio IC50 (Homo sapiens) | IC50 [2] [nM] | IC50 (MCF7) [µM] | IC50 (MCF-10A) [µM] | IC50 (SQ20B) [µM] | IC50 [3] [nM] | IC50 (HeLa) [µM] | IC50 (PC-3) [µM] | IC50 (Jurkat) [nM] | IC50 (Histone deacetylase 1 [4]) [µM] | IC50 (Histone deacetylase 1 [5]) [µM] | IC50 [6] [µM] |
| --- | --- | --- | --- | --- | --- | --- | --- | --- | --- | --- | --- | --- | --- | --- |
| COC(=O)[C@H](Cc1ccc(-c2cccs2)cc1)NC(=O)CCCCCCC(=O)NO | 0.98 | 570 | 0.51 | 9990 | 4 | 8 | 6 | 580 | 3 | 1.8 | 400 | 5.07 |  |  |
| CC1(C)NC(=O)[C@H](CCCCCC(=O)NO)NC(=O)[C@H]2CCCN2C(=O)[C@H](Cc2ccccc2)NC1=O (cyclo([Aib]F[dP][Asu](NHOH))) | 0.09 | 21 | 0.01 | 40 |  |  |  | 230 |  |  |  | 0.0004 |  |  |
| COC(=O)[C@H](Cc1ccc(-c2ccccc2)cc1)NC(=O)CCCCCCCC(=O)NO | 0.28 | 1680 | 4.09 | 2330 | 21 | 42 | 33 | 6100 | 7 | 9.9 | 2700 | 9.54 |  |  |
| COC(=O)[C@H](Cc1ccc(-c2ccoc2)cc1)NC(=O)CCCCCCCC(=O)NO | 4.46 | 3030 | 9.81 | 1050 | 32 | 44 | 35 | 680 | 21 | 10 | 4000 | 10.3 |  |  |
| COC(=O)[C@H](Cc1ccc(Br)cc1)NC(=O)CCCCCCCC(=O)NO | 3.1 | 2110 | 6.09 | 4670 | 0.9 |  |  | 680 |  |  |  | 28.4 |  |  |
| COC(=O)[C@H](Cc1ccc(-c2ccsc2)cc1)NC(=O)CCCCCCCC(=O)NO | 3.72 | 3010 | 10.8 | 1770 | 17 | 32 | 37 | 810 | 10 | 10 | 2800 | 19.2 |  |  |
| COC(=O)[C@H](Cc1ccc(Br)cc1)NC(=O)CCCCCCC(=O)NO | 0.64 | 3190 | 13.5 |  | 22 | > 50 | 25 | 4980 | 15 | > 50 | 3000 | 22.9 |  |  |
| COC(=O)[C@H](Cc1ccc(-c2ccc(-c3ccccc3)cc2)cc1)NC(=O)CCCCCCCC(=O)NO | 1.3 | 8760 | 2.6 | 14700 | 3.8 |  |  | 6760 |  |  |  | 38.3 |  |  |
| COC(=O)[C@H](Cc1ccc(-c2ccco2)cc1)NC(=O)CCCCCCCC(=O)NO | 5.19 | 2440 | 4.19 | 2330 | 18 |  |  | 470 |  |  |  | 9.76 |  |  |
| CN(C)c1ccc(C(=O)NCCCCCCC(=O)NO)cc1 | 3 | 240 | 3.95 | 750 |  |  |  | 80 |  |  |  | 2.96 |  |  |
| COC(=O)[C@H](Cc1ccc(-c2ccsc2)cc1)NC(=O)CCCCCCC(=O)NO | 1.18 | 590 | 0.83 | 4020 | 1.5 |  |  | 500 |  |  |  | 3.34 |  |  |
| COC(=O)[C@H](Cc1ccc(-c2ccc(-c3ccccc3)cc2)cc1)NC(=O)CCCCCCC(=O)NO | 0.17 | 130 | 1.39 | 690 | 0.8 |  |  | 780 |  |  |  | 0.96 |  |  |
| COC(=O)[C@H](Cc1ccc(-c2ccccc2)cc1)NC(=O)CCCCCCC(=O)NO | 0.76 | 440 | 1.16 | 1050 | 5 |  |  | 580 |  |  |  | 1.22 |  |  |
| COC(=O)[C@H](Cc1ccc(-c2ccoc2)cc1)NC(=O)CCCCCCC(=O)NO | 1.41 | 3180 | 5.62 | 1130 | 1.5 |  |  | 2250 |  |  |  | 6.35 |  |  |
| COC(=O)[C@H](Cc1ccc(-c2ccc3ccccc3c2)cc1)NC(=O)CCCCCCCC(=O)NO | 1.38 |  | 3.7 | 2850 | 4 |  |  |  |  |  |  | 10.5 | 5.19 | 3.76 |
| COC(=O)[C@H](Cc1ccc(-c2cccs2)cc1)NC(=O)CCCCCCCC(=O)NO | 3.04 | 2550 | 4.1 | 4090 | 4 |  |  | 840 |  |  |  | 16.8 |  |  |
| COC(=O)[C@H](Cc1ccc(-c2ccc3ccccc3c2)cc1)NC(=O)CCCCCCC(=O)NO | 0.69 | 630 | 2.55 | 1170 | 1.9 |  |  | 910 |  |  |  | 2.98 |  |  |
| COC(=O)[C@H](Cc1ccc(-c2ccco2)cc1)NC(=O)CCCCCCC(=O)NO | 1.11 | 7530 | 0.58 | 4490 | 1.5 |  |  | 6760 |  |  |  | 2.61 |  |  |
